The results in this text go back to ChEMBL document CHEMBL2046374, “Synthesis and biological evaluation of vinyl ether-containing azole derivatives as inhibitors of Trichophyton rubrum” (2012).

The subject of this experiment is Trichophyton rubrum. The experiment can be described thus: Antifungal activity against Trichophyton rubrum incubated at 35 degC for 72 hrs by NCCLS based microbroth dilution method. It is filed as functional. In a few lines: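 Broth microdilution in 96-well plates per NCCLS; compounds dissolved in DMSO, serially diluted in growth medium, inoculated, incubated at 35 °C, read at 72 h for T. rubrum. MIC80 taken as first well with ~80% growth reduction versus drug-free well. Fluconazole, itraconazole, voriconazole, omoconazole and amphotericin B as positive controls. Tests run three times; mean of replicates reported.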
A general note: Broth dilution looks for growth in wells or tubes with falling amounts of substance.

Values after ≈ are worked out from the molar mass of the structure shown.

The compound `C/C(=C(/OCCOc1ccc(Cl)cc1)c1ccc(F)cc1F)n1cncn1.O=[N+]([O-])O` returned an MIC80 of 0.2 µg/mL.

In the case of `C/C(=C(/OCCCOc1ccc(Cl)cc1)c1ccc(F)cc1F)n1cncn1.O=[N+]([O-])O`, the MIC80 came out at 0.125 µg/mL.

Take `C/C(=C(/OCCCCOc1ccc(Cl)cc1)c1ccc(F)cc1F)n1cncn1.O=[N+]([O-])O`: the MIC80 came out at 0.0625 µg/mL.

Consider `C/C(=C(/OCCCCCOc1ccc(Cl)cc1)c1ccc(F)cc1F)n1cncn1.O=[N+]([O-])O`, for which the MIC80 is 0.25 µg/mL.

Consider `C/C(=C(/OCCCCCCOc1ccc(Cl)cc1)c1ccc(F)cc1F)n1cncn1.O=[N+]([O-])O`, for which the MIC80 was found to be 2.5 µg/mL.

In turn, `C/C(=C(/OCCCOc1ccc(Br)cc1)c1ccc(F)cc1F)n1cncn1.O=[N+]([O-])O` displayed an MIC80 of 0.25 µg/mL.

Compound `C/C(=C(/OCCCOc1ccc(F)cc1)c1ccc(F)cc1F)n1cncn1.O=[N+]([O-])O` displayed an MIC80 of 0.1 µg/mL.

The compound `C/C(=C(/OCCCCOc1ccccc1Cl)c1ccc(F)cc1F)n1cncn1.O=[N+]([O-])O` returned an MIC80 of 0.1 µg/mL.

In turn, `C/C(=C(/OCCCCOc1cccc(Cl)c1)c1ccc(F)cc1F)n1cncn1.O=[N+]([O-])O` gave an MIC80 of 0.025 µg/mL.

In the case of `C/C(=C(/OCCCCOc1ccc(Cl)cc1Cl)c1ccc(F)cc1F)n1cncn1.O=[N+]([O-])O`, the MIC80 was 2 µg/mL.

For the compound `C/C(=C(/OCCCCOc1c(Cl)cc(Cl)cc1Cl)c1ccc(F)cc1F)n1cncn1.O=[N+]([O-])O`, the MIC80 was greater than 20 µg/mL.

Compound `C/C(=C(/OCCCCOc1ccc(Br)cc1)c1ccc(F)cc1F)n1cncn1.O=[N+]([O-])O` came in with an MIC80 of 0.05 µg/mL.

In turn, `C/C(=C(/OCCCCOc1ccc(F)cc1)c1ccc(F)cc1F)n1cncn1.O=[N+]([O-])O` yielded an MIC80 of 0.025 µg/mL.

`C/C(=C(/OCCCOc1ccc(C)cc1)c1ccc(F)cc1F)n1cncn1.O=[N+]([O-])O` displayed an MIC80 of 2.5 µg/mL.

For the compound `C/C(=C(/OCCCCOc1ccc(C)cc1)c1ccc(F)cc1F)n1cncn1.O=[N+]([O-])O`, the MIC80 is 0.2 µg/mL.

Regarding `C[C@@H]1[C@H](O)[C@@H](C)/C=C/C=C/C=C/C=C/C=C/C=C/C=C/[C@H](O[C@@H]2O[C@H](C)[C@@H](O)[C@H](N)[C@@H]2O)C[C@@H]2O[C@](O)(C[C@@H](O)C[C@@H](O)[C@H](O)CC[C@@H](O)C[C@@H](O)CC(=O)O[C@H]1C)C[C@H](O)[C@H]2C(=O)O` [AMPHOTERICIN B], the MIC80 is 2 µg/mL (≈ 2.16 µM).

In the case of `OC(Cn1cncn1)(Cn1cncn1)c1ccc(F)cc1F` [FLUCONAZOLE], the MIC80 was found to be 4 µg/mL (≈ 13.1 µM).

With `CCC(C)n1ncn(-c2ccc(N3CCN(c4ccc(OCC5COC(Cn6cncn6)(c6ccc(Cl)cc6Cl)O5)cc4)CC3)cc2)c1=O` (stereo not given) [ITRACONAZOLE], the MIC80 amounted to 0.125 µg/mL (≈ 0.177 µM).

Compound `C/C(=C(/OCCOc1ccc(Cl)cc1)c1ccc(Cl)cc1Cl)n1ccnc1` [OMOCONAZOLE] displayed an MIC80 of 0.1 µg/mL (≈ 0.236 µM).

For the compound `C[C@@H](c1ncncc1F)[C@](O)(Cn1cncn1)c1ccc(F)cc1F` [VORICONAZOLE], the MIC80 is 0.0625 µg/mL (≈ 0.179 µM).

The MIC80 is the lowest concentration that inhibits either 80% of growth or 80% of the strains tested, depending on the study. Higher therefore signals weaker potency.
